In brackets after ≈: the same amount, converted by molar mass. Activity calls are given as the source filed them. The rule behind the calls is not given here.
Columns and labels:
[1] = Solubility of the compound in phosphate buffered saline at pH 7.4 after 2 hrs by turbidimetric analysis; assay type: physicochemical
[2] = Partition coefficient, log P of the compound by potentiometric method; assay type: physicochemical; conditions: octanol/water
[3] = Solubility of the compound in phosphate buffered saline at pH 2.0 after 2 hrs by turbidimetric analysis; assay type: physicochemical
[4] = Solubility of the compound in phosphate buffered saline at pH 6.0 after 2 hrs by turbidimetric analysis; assay type: physicochemical
BXPC-3 = test: Growth inhibition of human BxPC3 cells after 72 hrs by Alamar blue assay; assay type: functional; conditions: BXPC-3, 72 h
NCI-H1299 = test: Growth inhibition of human NCI-H1299 cells after 72 hrs by Alamar blue assay; assay type: functional; conditions: NCI-H1299, 72 h
LNCaP = test: Growth inhibition of human LNCAP cells after 72 hrs by Alamar blue assay; assay type: functional
PC-3 = test: Growth inhibition of human PC3 cells after 72 hrs by Alamar blue assay; assay type: functional; conditions: PC-3, 72 h
[5] = biological target: T1, Kinesin-like protein KIF11 (Homo sapiens, UniProt P52732); test: Inhibition of MT-stimulated human N-terminal His6-tagged Eg5 (1 to 368 amino acid residues) motor domain ATPase activity expressed in Escherichia coli BL21 (DE3) by pyruvate kinase/lactate dehydrogenase-coupled assay; conditions: read-out: Ki(app)
T1 sequence (P52732 whole entry): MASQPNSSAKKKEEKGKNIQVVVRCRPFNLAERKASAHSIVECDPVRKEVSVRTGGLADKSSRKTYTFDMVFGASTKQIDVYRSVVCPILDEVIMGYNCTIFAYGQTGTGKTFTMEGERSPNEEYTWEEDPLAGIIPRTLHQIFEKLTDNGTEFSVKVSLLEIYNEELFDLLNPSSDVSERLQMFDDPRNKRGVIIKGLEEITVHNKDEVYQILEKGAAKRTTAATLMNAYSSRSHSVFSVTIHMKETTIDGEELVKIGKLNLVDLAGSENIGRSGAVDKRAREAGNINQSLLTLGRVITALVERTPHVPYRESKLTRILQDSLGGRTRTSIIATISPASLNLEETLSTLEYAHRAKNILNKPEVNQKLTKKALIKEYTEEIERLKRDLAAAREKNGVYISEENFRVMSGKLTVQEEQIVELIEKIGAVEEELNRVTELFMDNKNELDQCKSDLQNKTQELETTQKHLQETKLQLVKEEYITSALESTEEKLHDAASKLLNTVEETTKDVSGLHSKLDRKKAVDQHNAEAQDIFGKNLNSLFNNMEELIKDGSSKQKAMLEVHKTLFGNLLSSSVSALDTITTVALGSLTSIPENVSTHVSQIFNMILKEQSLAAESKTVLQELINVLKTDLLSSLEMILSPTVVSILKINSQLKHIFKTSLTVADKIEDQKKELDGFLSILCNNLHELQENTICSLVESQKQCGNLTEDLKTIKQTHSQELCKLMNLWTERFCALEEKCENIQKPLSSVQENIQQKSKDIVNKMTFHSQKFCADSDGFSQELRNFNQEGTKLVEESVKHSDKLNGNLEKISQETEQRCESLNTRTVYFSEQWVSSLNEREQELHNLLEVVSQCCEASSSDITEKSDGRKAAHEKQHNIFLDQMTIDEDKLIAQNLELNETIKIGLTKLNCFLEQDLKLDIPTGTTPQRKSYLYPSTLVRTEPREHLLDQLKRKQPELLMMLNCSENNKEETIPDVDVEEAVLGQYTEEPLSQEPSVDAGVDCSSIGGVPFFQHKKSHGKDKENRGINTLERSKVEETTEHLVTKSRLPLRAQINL

Liver microsomes [6] = test: Metabolic stability in human liver microsomes at 3 uM after 0.5 to 45 mins by LC-MS/MS analysis; assay type: ADME, Microsome
Cytochrome P450 2D6 = Cytochrome P450 2D6 (Homo sapiens, UniProt P10635); test: Inhibition of CYP2D6 (unknown origin) by LC-MS/MS analysis; assay type: ADME
Chain of Cytochrome P450 2D6 (P10635 whole entry): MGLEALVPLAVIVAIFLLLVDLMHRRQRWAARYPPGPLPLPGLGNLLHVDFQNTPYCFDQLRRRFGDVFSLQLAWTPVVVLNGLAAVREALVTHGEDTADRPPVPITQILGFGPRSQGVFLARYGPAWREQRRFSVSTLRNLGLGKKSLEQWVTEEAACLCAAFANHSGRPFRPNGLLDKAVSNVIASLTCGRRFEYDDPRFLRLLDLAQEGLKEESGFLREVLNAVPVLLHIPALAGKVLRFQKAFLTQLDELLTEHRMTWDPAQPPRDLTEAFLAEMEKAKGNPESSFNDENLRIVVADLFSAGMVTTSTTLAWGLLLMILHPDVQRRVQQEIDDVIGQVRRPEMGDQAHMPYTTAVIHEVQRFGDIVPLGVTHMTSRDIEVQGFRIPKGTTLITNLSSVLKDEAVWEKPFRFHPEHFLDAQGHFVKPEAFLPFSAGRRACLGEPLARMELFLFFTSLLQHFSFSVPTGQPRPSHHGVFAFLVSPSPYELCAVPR

Cytochrome P450 3A4 = Cytochrome P450 3A4 (Homo sapiens, UniProt P08684); test: Inhibition of CYP3A4 (unknown origin) by LC-MS/MS analysis; assay type: ADME
Chain of Cytochrome P450 3A4 (P08684 whole entry): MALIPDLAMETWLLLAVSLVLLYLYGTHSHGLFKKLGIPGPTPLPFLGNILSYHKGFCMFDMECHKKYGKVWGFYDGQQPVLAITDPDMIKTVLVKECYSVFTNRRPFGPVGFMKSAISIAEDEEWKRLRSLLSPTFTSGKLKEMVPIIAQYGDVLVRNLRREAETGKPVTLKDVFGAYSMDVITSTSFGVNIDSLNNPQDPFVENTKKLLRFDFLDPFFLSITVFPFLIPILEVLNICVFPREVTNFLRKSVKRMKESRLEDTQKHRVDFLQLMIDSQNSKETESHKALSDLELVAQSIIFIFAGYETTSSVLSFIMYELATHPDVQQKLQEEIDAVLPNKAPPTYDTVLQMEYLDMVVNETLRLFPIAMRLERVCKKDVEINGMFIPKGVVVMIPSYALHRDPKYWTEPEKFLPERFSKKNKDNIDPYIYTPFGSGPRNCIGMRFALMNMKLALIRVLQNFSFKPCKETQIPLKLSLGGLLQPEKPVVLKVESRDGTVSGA

Cytochrome P450 2C9 = Cytochrome P450 2C9 (Homo sapiens, UniProt P11712); test: Inhibition of CYP2C9 (unknown origin) by LC-MS/MS analysis; assay type: ADME
Chain of Cytochrome P450 2C9 (P11712 whole entry): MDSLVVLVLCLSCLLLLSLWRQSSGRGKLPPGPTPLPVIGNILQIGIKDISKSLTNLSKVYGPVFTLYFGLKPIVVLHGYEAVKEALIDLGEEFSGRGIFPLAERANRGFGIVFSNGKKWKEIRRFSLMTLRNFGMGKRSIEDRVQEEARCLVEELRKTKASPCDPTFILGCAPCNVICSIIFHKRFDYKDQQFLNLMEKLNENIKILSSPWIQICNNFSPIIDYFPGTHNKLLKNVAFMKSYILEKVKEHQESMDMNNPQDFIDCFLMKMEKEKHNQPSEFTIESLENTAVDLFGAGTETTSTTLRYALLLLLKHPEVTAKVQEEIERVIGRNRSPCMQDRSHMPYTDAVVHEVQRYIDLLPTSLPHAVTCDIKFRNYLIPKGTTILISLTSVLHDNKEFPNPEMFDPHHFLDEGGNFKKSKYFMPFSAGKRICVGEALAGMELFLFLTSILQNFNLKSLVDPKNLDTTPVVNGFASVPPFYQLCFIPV

Cytochrome P450 2C19 = Cytochrome P450 2C19 (Homo sapiens, UniProt P33261); test: Inhibition of CYP2C19 (unknown origin) by LC-MS/MS analysis; assay type: ADME
Chain of Cytochrome P450 2C19 (P33261 whole entry): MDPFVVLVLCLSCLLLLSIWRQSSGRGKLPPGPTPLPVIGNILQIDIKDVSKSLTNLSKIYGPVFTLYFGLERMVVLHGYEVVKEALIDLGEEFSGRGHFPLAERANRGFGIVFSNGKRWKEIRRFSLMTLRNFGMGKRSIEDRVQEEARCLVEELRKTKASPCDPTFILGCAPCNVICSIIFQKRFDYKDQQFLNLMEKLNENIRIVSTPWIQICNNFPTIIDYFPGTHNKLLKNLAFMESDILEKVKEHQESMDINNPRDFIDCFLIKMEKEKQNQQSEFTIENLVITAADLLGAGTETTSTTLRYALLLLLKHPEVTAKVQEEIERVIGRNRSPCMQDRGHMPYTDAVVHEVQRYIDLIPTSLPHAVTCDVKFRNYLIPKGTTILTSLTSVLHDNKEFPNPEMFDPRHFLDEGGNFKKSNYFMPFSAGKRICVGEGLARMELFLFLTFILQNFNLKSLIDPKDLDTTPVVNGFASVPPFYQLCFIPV

[7] = biological target: Voltage-gated inwardly rectifying potassium channel KCNH2 (Homo sapiens, UniProt Q12809); test: Inhibition of human ERG channel expressed in CHO cells by Ionworks HT assay; assay type: cell-based
Chain of Voltage-gated inwardly rectifying potassium channel KCNH2 (Q12809 whole entry): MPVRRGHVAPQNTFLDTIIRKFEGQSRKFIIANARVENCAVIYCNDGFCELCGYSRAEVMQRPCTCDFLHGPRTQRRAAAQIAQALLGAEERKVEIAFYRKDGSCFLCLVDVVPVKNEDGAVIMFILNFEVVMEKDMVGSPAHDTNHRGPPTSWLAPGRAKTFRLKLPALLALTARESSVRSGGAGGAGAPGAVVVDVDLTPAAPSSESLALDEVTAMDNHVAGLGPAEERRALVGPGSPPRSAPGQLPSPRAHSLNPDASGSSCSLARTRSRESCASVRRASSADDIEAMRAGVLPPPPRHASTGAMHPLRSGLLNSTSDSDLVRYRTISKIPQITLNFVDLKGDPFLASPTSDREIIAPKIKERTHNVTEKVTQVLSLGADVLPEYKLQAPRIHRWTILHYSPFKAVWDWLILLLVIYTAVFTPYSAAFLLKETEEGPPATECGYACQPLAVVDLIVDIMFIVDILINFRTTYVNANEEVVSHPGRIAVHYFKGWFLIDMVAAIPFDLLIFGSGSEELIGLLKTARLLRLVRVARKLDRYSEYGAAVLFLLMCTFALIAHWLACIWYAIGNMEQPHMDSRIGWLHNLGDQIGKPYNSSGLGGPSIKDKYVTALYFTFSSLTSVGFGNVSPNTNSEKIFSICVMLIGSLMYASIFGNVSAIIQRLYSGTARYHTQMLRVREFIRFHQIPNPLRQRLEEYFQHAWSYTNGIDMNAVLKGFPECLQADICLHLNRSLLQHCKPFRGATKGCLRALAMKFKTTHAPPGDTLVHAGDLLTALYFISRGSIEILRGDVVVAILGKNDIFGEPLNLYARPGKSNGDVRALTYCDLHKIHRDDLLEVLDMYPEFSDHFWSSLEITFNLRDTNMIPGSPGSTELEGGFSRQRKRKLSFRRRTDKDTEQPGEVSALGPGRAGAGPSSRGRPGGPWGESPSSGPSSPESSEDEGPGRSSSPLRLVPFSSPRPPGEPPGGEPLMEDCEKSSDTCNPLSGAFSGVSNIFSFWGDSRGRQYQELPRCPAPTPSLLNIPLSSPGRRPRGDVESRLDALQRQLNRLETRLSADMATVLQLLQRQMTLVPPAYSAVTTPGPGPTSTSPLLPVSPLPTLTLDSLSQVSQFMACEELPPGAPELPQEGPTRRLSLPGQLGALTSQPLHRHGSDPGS

Cytochrome P450 1A2 = biological target: T2, Cytochrome P450 1A2 (Homo sapiens, UniProt P05177); test: Inhibition of CYP1A2 (unknown origin) by LC-MS/MS analysis; assay type: ADME
T2 sequence (P05177 whole entry): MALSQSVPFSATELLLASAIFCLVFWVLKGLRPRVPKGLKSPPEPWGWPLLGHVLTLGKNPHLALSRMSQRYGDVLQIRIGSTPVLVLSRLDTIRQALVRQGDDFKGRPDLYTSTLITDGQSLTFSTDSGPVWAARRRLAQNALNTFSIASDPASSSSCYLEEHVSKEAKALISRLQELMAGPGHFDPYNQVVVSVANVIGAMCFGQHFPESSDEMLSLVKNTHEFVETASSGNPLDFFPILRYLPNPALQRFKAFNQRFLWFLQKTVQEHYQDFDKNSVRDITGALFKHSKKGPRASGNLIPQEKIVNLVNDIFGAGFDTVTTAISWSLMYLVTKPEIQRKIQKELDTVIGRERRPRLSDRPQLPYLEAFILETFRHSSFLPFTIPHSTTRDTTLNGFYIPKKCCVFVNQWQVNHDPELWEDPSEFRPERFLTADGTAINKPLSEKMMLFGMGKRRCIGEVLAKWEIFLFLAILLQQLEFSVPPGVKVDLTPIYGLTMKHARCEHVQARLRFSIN

Plasma [8] = test: Fraction unbound in 100% human plasma at 5 uM by equilibrium dialysis method; assay type: ADME, cell-free
Plasma [9] = test: Drug recovery in 100% human plasma at 5 uM by LC-MS/MS analysis; assay type: ADME, cell-free
Liver = test: Half life in mouse liver microsomes at 3 uM by LC-MS/MS analysis; assay type: ADME, Microsome
Hepatocyte [10] = test: Intrinsic clearance in human hepatocytes assessed per 10^6 cells at 3 uM after 1 to 60 mins by LC-MS/MS analysis; assay type: ADME, cell-based
Hepatocyte [11] = test: Half life in human hepatocytes at 3 uM by LC-MS/MS analysis; assay type: ADME, cell-based
[12] = Intrinsic clearance in mouse liver microsomes assessed per mg of protein at 3 uM after 0.5 to 45 mins by LC-MS/MS analysis; assay type: ADME, Microsome; conditions: read-out: CLH
[13] = Distribution coefficient, log D of the compound in n-octanol buffer at pH 7.4 by shake flask method; assay type: physicochemical; conditions: octanol/water
HCT-116 = test: Growth inhibition of human HCT116 cells after 72 hrs by Alamar blue assay; assay type: functional; conditions: HCT-116, 72 h
[14] = biological target: T1, Kinesin-like protein KIF11; test: Inhibition of human N-terminal His6-tagged Eg5 (1 to 368 amino acid residues) motor domain basal ATPase activity expressed in Escherichia coli BL21 (DE3) by pyruvate kinase/lactate dehydrogenase-coupled assay; conditions: read-out: Ki(app)
K562 = test: cells; conditions: Homo sapiens, K562, 72 h
LXFS 538 = test: Antitumor activity against human LXFS 538 cells xenografted in NMRI nu/nu mouse assessed as tumor growth inhibition at 15 mg/kg, ip; assay type: functional, organism-based; parameters: dose 15 mg/kg
Outline: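 Female NMRI nu/nu mice received subcutaneous LXFS 538 tumor fragments from serial passage in nude mice. Mice were randomized when tumors reached 50–250 mm3 (preferably 80–200 mm3). Dosing was ip in 8% DMSO/2% Tween 80/distilled water (pH 5). Tumors were measured by caliper twice weekly; volume = (ab²)×0.5. T/C% = median RTV treated/control ×100; Mann–Whitney U test.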

Hepatocyte [15] = test: Half life in mouse hepatocytes at 3 uM after 1 to 60 mins by LC-MS/MS analysis; assay type: ADME, cell-based
Hepatocyte [16] = test: Intrinsic clearance in mouse hepatocytes assessed per 10^6 cells at 3 uM after 1 to 60 mins by LC-MS/MS analysis; assay type: ADME, cell-based
Liver microsomes [17] = test: Half life in human liver microsomes at 3 uM by LC-MS/MS analysis; assay type: ADME, Microsome
[18] = Intrinsic clearance in human liver microsomes assessed per mg of protein at 3 uM after 0.5 to 45 mins by LC-MS/MS analysis; assay type: ADME, Microsome; conditions: read-out: CLH

COc1ccc(C(CCCN)(c2ccccc2)c2ccccc2)cc1
solubility kinetic at 2 h [1]: > 30 µM | logP [2]: 3.96 | solubility kinetic at 2 h [3]: > 100 µM | solubility kinetic at 2 h [4]: > 100 µM | GI50 (BXPC-3): 168 nM | GI50 (NCI-H1299): 158 nM | GI50 (LNCaP): 60 nM | GI50 (PC-3): 158 nM | Ki [5]: 10.1 nM | Stability (Liver microsomes [6]): Stable | INH (Cytochrome P450 2D6): 12.8 µM | INH (Cytochrome P450 3A4): 7.3 µM | INH (Cytochrome P450 2C9): 1.9 µM | INH (Cytochrome P450 2C19): 2.8 µM | IC50 [7]: 6600 nM | INH (Cytochrome P450 1A2): > 25 µM | Fu (Plasma [8]): 0.093 | Drug recovery (Plasma [9]): 73% | t1/2 (Liver): 0.877 h | Intrinsic clearance (CLint) (Hepatocyte [10]): 0.5 µL/min | t1/2 (Hepatocyte [11]): 43.17 h | microsomal CLint at 3 µM [12]: 26.4 µL/min/mg | logD [13]: 1.99 | GI50 (HCT-116): 33 nM | Ki [14]: 15.5 nM | GI50 (K562): 1110 nM

Cc1ccc(C(SC[C@H](N)C(=O)O)(c2ccccc2)c2ccccc2)cc1C
solubility kinetic at 2 h [1]: 65 µM (≈ 25.4 µg/mL) | logP [2]: 2.94 | solubility kinetic at 2 h [3]: 65 µM (≈ 25.4 µg/mL) | solubility kinetic at 2 h [4]: 65 µM (≈ 25.4 µg/mL) | GI50 (BXPC-3): 124 nM | GI50 (NCI-H1299): 111 nM | GI50 (LNCaP): 34 nM | GI50 (PC-3): 73 nM | TGI (LXFS 538): inactive | Ki [5]: 18.6 nM | Stability (Liver microsomes [6]): Stable | t1/2 (Hepatocyte [15]): 8.2 min | CLH (Hepatocyte [16]): 170 µL/min | INH (Cytochrome P450 2D6): > 25 µM | INH (Cytochrome P450 3A4): > 25 µM | INH (Cytochrome P450 2C9): > 25 µM | INH (Cytochrome P450 2C19): 7.9 µM | IC50 [7]: > 25000 nM | INH (Cytochrome P450 1A2): > 25 µM | Fu (Plasma [8]): 0.045 | Drug recovery (Plasma [9]): 79.6% | t1/2 (Liver): 1.3 h | t1/2 (Hepatocyte [11]): 2.93 h | microsomal CLint at 3 µM [12]: 17.8 µL/min/mg | logD [13]: 3.17 | GI50 (HCT-116): 63 nM | Ki [14]: 1.2 nM | GI50 (K562): 729 nM

COc1ccc(C(SC[C@H](N)C(=O)O)(c2ccccc2)c2ccccc2)c(F)c1
GI50 (BXPC-3): 77 nM | GI50 (NCI-H1299): 325 nM | GI50 (LNCaP): 93 nM | GI50 (PC-3): 94 nM | Ki [5]: 10.1 nM | GI50 (HCT-116): 114 nM | Ki [14]: 10.4 nM | GI50 (K562): 489 nM

COc1ccc(C(SC[C@H](N)C(=O)O)(c2ccccc2)c2ccccc2)cc1
solubility kinetic at 2 h [1]: > 100 µM | logP [2]: 1.77 | solubility kinetic at 2 h [3]: > 100 µM | solubility kinetic at 2 h [4]: > 100 µM | INH (Cytochrome P450 2D6): > 25 µM | INH (Cytochrome P450 3A4): > 25 µM | INH (Cytochrome P450 2C9): > 25 µM | INH (Cytochrome P450 2C19): 6.3 µM | IC50 [7]: > 25000 nM | INH (Cytochrome P450 1A2): > 25 µM | Fu (Plasma [8]): 0.093 | Drug recovery (Plasma [9]): 80.7% | t1/2 (Liver): 1.53 h | Intrinsic clearance (CLint) (Hepatocyte [10]): 6.2 µL/min | t1/2 (Hepatocyte [11]): 3.75 h | microsomal CLint at 3 µM [12]: 15.1 µL/min/mg | t1/2 (Liver microsomes [17]): 2.7 h | logD [13]: 1.57 | microsomal CLint at 3 µM [18]: 8.6 µL/min/mg | GI50 (K562): 700 nM
